Screening results as filed in PubChem.
Compounds with a hit are over-represented: about 4.3% of the library has one in this group of screens.
FLuc inhib CS = Photinus pyralis luciferase inhibition counter-screen; P08659; ATPLite firefly luciferase biochemical luminescence, 10 min; inhibition, % at 10 µM; 200,000 tested, 1.5% active; AID 1006;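 active = inhibition above about 50% when tested at 10 µM, limit read from the data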
Target sequence (P08659 whole entry, looked up): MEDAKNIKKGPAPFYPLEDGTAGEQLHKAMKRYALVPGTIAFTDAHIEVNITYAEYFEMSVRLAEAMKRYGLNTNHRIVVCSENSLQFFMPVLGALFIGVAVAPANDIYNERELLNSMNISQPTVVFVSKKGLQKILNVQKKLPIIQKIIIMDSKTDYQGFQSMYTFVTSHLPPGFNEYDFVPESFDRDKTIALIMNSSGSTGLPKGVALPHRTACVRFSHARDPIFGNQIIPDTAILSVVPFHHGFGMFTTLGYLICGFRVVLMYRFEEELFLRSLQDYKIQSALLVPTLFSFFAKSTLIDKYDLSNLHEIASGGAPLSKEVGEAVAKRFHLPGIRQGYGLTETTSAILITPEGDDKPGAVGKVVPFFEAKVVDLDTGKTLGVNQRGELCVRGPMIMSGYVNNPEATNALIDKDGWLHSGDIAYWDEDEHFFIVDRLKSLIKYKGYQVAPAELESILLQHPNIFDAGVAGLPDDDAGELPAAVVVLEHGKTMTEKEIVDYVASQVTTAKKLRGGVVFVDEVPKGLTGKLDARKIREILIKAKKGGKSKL
STAT1 activator = activators of IFN-gamma induced STAT1 signaling; NIH 3T3 STAT1-luciferase reporter, luminescence; 100% = IFN-gamma alone, no compound; activation (% of control), % at 5.5 µM; 200,000 tested, 2.6% active;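 active = activation above the screen-wide mean activation plus 3 SD, cut at about 130% in these data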;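 also: raw ratio to IFN-gamma control signal so 100% means no change and 0% no light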
APP 5'UTR act = activates APP 5'UTR luciferase reporter. SH-SY5Y APP 5'UTR luciferase reporter, luminescence; zero percent = DMSO vehicle wells. activation, % at 2 µM. 190,000 tested, 1% active;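 active = activation above a set limit, based on mean plus 3 SD of controls, cut at about 140% in these data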
NF-kB neuron act = NF-kB expression increase, human neuronal cells. NF-kB reporter expression; active compounds read high. fold change at 12.5 µM. 190,000 tested, 1.6% active. AID 1239; in the data active = fold change above about 3.3
FLuc stim CS = firefly luciferase counter-screen for stimulation assays. P08659. ATPlite luciferase biochemical, luminescence, 10 min; 0 = ATP-free wells, 1 = DMSO control. activation factor at 10 µM. 200,000 tested, under 10 active;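 active = luciferase activation factor, scaled between plate controls, of at least 2 with compound at 10 µM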
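test system = cell-free luciferase reagent | medium = PBS as buffer for the ATP substrate | dosing = test compounds dosed from 2 mM stocks in 100% DMSO | incubation = 10 min at ambient temperature | detection = luminescence measurement of luciferase light output | benchmarks = low control with PBS replacing ATP, high control enzyme plus ATP without compound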
STAT1 act conf = STAT1 activation, confirmation assay; shares compounds with STAT1 activator; AID 1262; NIH 3T3 STAT1-luciferase reporter, IFN-gamma potentiation, luminescence; 100% = IFN-gamma EC80 alone, no compound; activation (% of control), % at 5.7 µM; 1,200 tested, 97% active;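 active = activation above a set limit carried over from the earlier primary STAT1 screen, cut at about 140% in these data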;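 also: simple ratio to median IFN-gamma plus DMSO wells so 0% means no light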
NFkB act STAT1ct = activates NF-kappaB, counter-screen to STAT1 activators. shares compounds with STAT1 activator. HEK293T NF-kB luciferase reporter, TNF-alpha stimulated, luminescence; 100% = TNF-alpha with vehicle only. activation (% of control), % at 5.7 µM. 1,200 tested, 43% active;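 active = activation above the mean of solvent-only control wells plus 3 SD, set per campaign, cut at about 130% in these data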;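 also: TNF-alpha given at a submaximal dose yielding about 80% of full reporter signal; values are well signal over median control so 100% means no change and 0% no light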
STAT3 act 2 = activates human STAT3, counter-screen to STAT1 activators | shares compounds with STAT1 activator | activation (% of control), % at 5.7 µM | 1,200 tested, 46% active | AID 1316 | U3A cells STAT3-luciferase reporter, IL-6, luminescence; cells lack STAT1; 100 = IL-6 alone, no compound effect;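 active = activation above the solvent-only control well mean plus 3 SD, set per plate batch, cut at about 110% in these data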;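 also: 0% = no luminescence and 100% = median IL-6 plus DMSO wells; higher means more STAT3 reporter activation so hits are non-selective activators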
Active calls of the source: *; / = not tested or not shown.

SMILES	FLuc inhib CS	STAT1 activator	APP 5'UTR act	NF-kB neuron act	FLuc stim CS	STAT1 act conf	NFkB act STAT1ct	STAT3 act 2
CC(C)(C)OC(=O)N/N=C\C=C\c1ccc2c(c1)OCO2	24	158*	/	1.1	0.8	185*	130	111*
CCC1SC(CC)C(=O)N(CC(=O)Nc2ccc3c(c2)OCO3)C1=O (stereo unspecified)	-3	110	21	1.3	1	/	/	/
NC(=O)c1sc2nc3c(cc2c1N)CCC3	23	109	27	2	0.8	/	/	/
Fc1cccc2sc(Nc3nc4cc5c(cc4s3)OCCO5)nc12	79*	170*	162*	1.7	0.2	249*	108	132*
CCOC(=O)CSc1nc(-c2ccncc2)ccc1C#N	1	159*	185*	8.9*	1	190*	131	106
CCCC(=O)NCc1nc2ccccc2n1C	-8	99	-20	1.5	1.1	/	/	/
Cc1ccccc1/C=C1\OC(=O)c2ccccc21	1	103	12	1.8	1	/	/	/
c1ccc(N2CCN(c3cnc4ccccc4n3)CC2)cc1	23	175*	11	6.5*	0.8	219*	130	97
O=C(N/N=C/c1cccnc1)c1ccccc1[N+](=O)[O-]	-1	106	5	1.2	1	/	/	/
C/C(N)=C(/C#N)C(=O)COC(=O)c1ccccc1Oc1ccccc1	-6	104	8	3	1.1	/	/	/
CCNC(=S)/N=C(\N)Nc1nc(C)c2cc(C)ccc2n1	15	182*	66	2	0.8	179*	141*	125*
CC(C)CCC(CC(C)O)c1n[nH]c(=S)n1-c1ccccc1 (stereo unspecified)	4	96	/	1.1	1	/	/	/
COc1ccc2cc(-c3nc4ccccc4n3C)c(=O)oc2c1	46	155*	92	3.4*	0.5	169*	124	117*
O=C(NNC(=O)c1ccc(NC(=O)c2ccccc2)cc1)c1ccccc1	-3	101	2	1.1	1	/	/	/
O=C(CSc1ccc(-c2cccs2)nn1)NCCc1ccccc1	6	96	-4	0.93	0.9	/	/	/
COc1ccc(-c2noc(Cc3cccs3)n2)cc1	11	162*	96	3.9*	0.9	181*	138*	104
Brc1ccc(-c2csc(-c3ccncc3)n2)cc1	4	128	22	2	1	/	/	/
OCCN(/C=N/c1nc(-c2ccc(Br)cc2)cs1)CCO	-1	116	42	1.8	1	/	/	/
COc1ccc(N=Cc2sc(O)c3ccccc23)cc1	8	173*	214*	13*	0.9	331*	154*	104
Cc1ccc(-c2nc(Nc3ccccc3)n[nH]2)cc1	22	193*	188*	10*	0.8	290*	153*	122*
N#C/C(=N/Nc1ccc([N+](=O)[O-])cc1)C(=N)N1CCCCC1	13	174*	174*	8.1*	0.9	249*	143*	122*
CCCN1C=CC(=C/C=C(\C#N)C(=O)OCC)C=C1	58*	164*	120	2.8	0.4	183*	124	134*
CCc1cc2c(=O)[nH]c(-c3ccccn3)nc2s1	37	152*	34	0.97	0.6	189*	137*	104
N#Cc1nc(-c2ccccc2Cl)oc1N1CCOCC1	3	109	13	1.3	1	/	/	/
CCOc1ccccc1NC(=S)N1CCC(c2nc3ccccc3o2)CC1	-4	96	/	0.9	1	/	/	/
SMILES	FLuc inhib CS	STAT1 activator	APP 5'UTR act	NF-kB neuron act	FLuc stim CS	STAT1 act conf	NFkB act STAT1ct	STAT3 act 2
C#CCOCCOCCOCCNc1nc(N2CCN(C(=O)[C@H](CCCCN)n3cc([C@@H](N)CO)nn3)CC2)nc(N2CCN(C(=O)[C@H](Cc3cc4ccccc4[nH]3)n3cc([C@@H](N)CC(C)C)nn3)CC2)n1	-1	104	-9	1	1	/	/	/
CNC(=O)c1sc(-c2ccccc2)nc1C	-2	110	19	1.6	1	/	/	/
O=C(Nc1ccccc1)c1cc2ccccc2o1	74*	153*	230*	8.8*	0.3	227*	134*	99
O=C(O)CN1C(=O)C2C3CC(C2C1=O)C1C(c2ccc(F)cc2)c2sc(=O)[nH]c2SC31 (stereo unspecified)	-2	104	-5	1.1	1	/	/	/
Nc1cccn2c(-c3ccc(Cl)c(Cl)c3)cnc12	23	151*	211*	12*	0.8	102	131	159*
CC1CCCN(C(=S)Nc2ccc(F)cc2)C1 (stereo unspecified)	-1	100	13	1.2	1	/	/	/
CCOC(=O)/C(C#N)=C/c1cc(C)n(-c2ccccc2)c1C	76*	165*	153*	1.2	0.2	255*	115	105
Cc1[nH]n(C(N)=S)c(=O)c1N=Nc1ccc2ccccc2c1	63*	172*	134	5.9*	0.4	208*	123	146*
Cc1[nH]c2ccccc2c1C(=O)CSc1n[nH]c(N)n1	0	103	-2	1.4	1	/	/	/
O=C(NCc1ccco1)/C(=C\C=C\c1ccccc1)NC(=O)c1ccccc1Br	0	115	7	0.39	1	/	/	/
COc1ccc(-c2cn3cc(C)ccc3n2)cc1Br	94*	175*	164*	6.8*	0.1	236*	103	86
COc1ccccc1-c1nc(-c2ccncc2)no1	18	159*	106	2.3	0.8	188*	131	111*
O=C(Nc1cccc(S(=O)(=O)N2CCCCC2)c1)c1ccc2c(=O)n3c(nc2c1)CCCCC3	10	85	-4	0.53	0.9	/	/	/
Cc1c(NC(=O)C2CCCCC2)cc(C(=O)N2CCOCC2)cc1[N+](=O)[O-]	0	96	0	1.3	1	/	/	/
O=C(CCS(=O)(=O)c1ccccc1)NC12CC3CC(CC(C3)C1)C2	0	151*	-3	2.8	1	184*	133*	128*
O=C(NC(=S)NCCCN1CCOCC1)c1ccc([N+](=O)[O-])cc1	-7	104	3	0.9	1.1	/	/	/
CC(/C=C/c1ccc(OCc2ccccc2)cc1)=N\O	22	157*	94	3.1	0.8	177*	134*	112*
CSc1nc2n(n1)C(C)C1=C(CCCC1=O)N2 (stereo unspecified)	-6	106	3	1.1	1.1	/	/	/
CCc1ccc(NC(=O)N2CCC(c3ccccc3)C2)cc1 (stereo unspecified)	42	161*	164*	4.3*	0.6	182*	133	109
